Laboratory results: ChEMBL document CHEMBL1806465, “Synthesis and biological evaluation of 4-nitro-substituted 1,3-diaryltriazenes as a novel class of potent antitumor agents” (Eur J Med Chem, 2011)
pIC50: −log10 of the molar value. Values after ≈ are worked out from the molar mass of the structure shown. Active and inactive are the calls of the source. No cut-off for these calls is given here.

How the values were obtained:
HeLa = assay: Cytotoxicity against human HeLa cells after 72 hrs by MTT assay; format: functional, cell-based
[1] = Solubility of the compound in DMSO; format: physicochemical
[2] = Solubility of the compound in water; format: physicochemical; conditions: buffer
Nucleic Acid = assay: Binding affinity to calf thymus DNA assessed as change in melting temperature at compound to DNA ratio of 0.3; format: nucleic-acid assay; conditions: Bos taurus
Summary of the method: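 ct-DNA sonicated, filtered, in Na-cacodylate buffer pH 7, I = 0.05 mol dm-3, 2 x 10^-5 mol dm-3 (as phosphate, ε260 = 6600); compound/DNA ratio 0.3. Absorbance at 260 nm followed versus temperature, compound absorbance subtracted, curves normalized. Tm taken from first-derivative maximum, confirmed by tangent method; ΔTm = Tm(complex) − Tm(free DNA), mean of ≥2 runs, error ±0.5 °C.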

[3] = Stability of the compound in DMSO after 26.25 hrs by LC/MS/MS analysis in presence of 10% FBS; format: physicochemical; conditions: cattle; for Stability: 26.25 h; for remaining at 26.25 h: DMSO with 10% FBS, read-out: Stability
L1210 = assay: Cytotoxicity against mouse L1210 cells at 32 uM; format: functional

## CC(=O)OCC(=O)N(/N=N/c1ccc([N+](=O)[O-])cc1Br)c1ccc([N+](=O)[O-])cc1Br
HeLa
  pIC50: 6.31

## COc1cc(/C=C/C(=O)N(/N=N/c2ccc(Cl)c(C(F)(F)F)c2)c2ccc(Cl)c(C(F)(F)F)c2)ccc1OC(C)=O
HeLa
  Activity: inactive
[1]
  solubility: 16.8 µM (≈ 10.4 µg/mL)

## FC(F)(F)c1cc(Cl)ccc1/N=N/Nc1ccc(Cl)cc1C(F)(F)F
HeLa
  Activity: inactive
[1]
  solubility: 62.2 µM (≈ 25 µg/mL)

## O=[N+]([O-])c1ccc(/N=N/Nc2ccc([N+](=O)[O-])cc2F)c(F)c1
[2]
  solubility: Insoluble

## O=C(c1ccccc1C(F)(F)F)N(/N=N/c1ccc([N+](=O)[O-])cc1C(F)(F)F)c1ccc([N+](=O)[O-])cc1C(F)(F)F
HeLa
  pIC50: 5.27

## Fc1ccc(/N=N/Nc2ccc(F)c(F)c2)cc1F
HeLa
  Activity: inactive
[1]
  solubility: 186 µM (≈ 50 µg/mL)

## O=C(CCl)N(/N=N/c1ccc([N+](=O)[O-])cc1C(F)(F)F)c1ccc([N+](=O)[O-])cc1C(F)(F)F
HeLa
  pIC50: 6.10

## O=C(c1cccc(F)c1)N(/N=N/c1ccc([N+](=O)[O-])cc1C(F)(F)F)c1ccc([N+](=O)[O-])cc1C(F)(F)F
HeLa
  pIC50: 6.06

## COc1cc(/C=C/C(=O)N(/N=N/c2cc(C(F)(F)F)ccc2Cl)c2cc(C(F)(F)F)ccc2Cl)cc(OC)c1
HeLa
  Activity: inactive
[1]
  solubility: 24.1 µM (≈ 14.3 µg/mL)

## COc1cc(/C=C/C(=O)N(/N=N/c2cc(C(F)(F)F)ccc2Cl)c2cc(C(F)(F)F)ccc2Cl)ccc1OC(C)=O
HeLa
  Activity: inactive
[1]
  solubility: 40.3 µM (≈ 25 µg/mL)

## O=C(c1ccc(F)cc1)N(/N=N/c1ccc([N+](=O)[O-])cc1Br)c1ccc([N+](=O)[O-])cc1Br
HeLa
  pIC50: 6.24

## O=C(c1cccc(C(F)(F)F)c1)N(/N=N/c1ccc([N+](=O)[O-])cc1Br)c1ccc([N+](=O)[O-])cc1Br
HeLa
  pIC50: 5.95

## O=C(Cc1ccccc1)N(/N=N/c1ccc([N+](=O)[O-])cc1Cl)c1ccc([N+](=O)[O-])cc1Cl
HeLa
  pIC50: 6.28

## O=C(c1ccc(C(F)(F)F)cc1)N(/N=N/c1ccc([N+](=O)[O-])cc1C(F)(F)F)c1ccc([N+](=O)[O-])cc1C(F)(F)F
HeLa
  pIC50: 6.16

## CC(=O)N(/N=N/c1ccc(Cl)c(C(F)(F)F)c1)c1ccc(Cl)c(C(F)(F)F)c1
HeLa
  pIC50: 4.30

## O=[N+]([O-])c1ccc(/N=N/Nc2ccc([N+](=O)[O-])cc2Cl)c(Cl)c1
Nucleic Acid
  Activity: inactive
[3]
  Stability: Stable
HeLa
  pIC50: 5.52
[2]
  solubility: Insoluble

## O=C(c1ccc(C(F)(F)F)cc1)N(/N=N/c1ccc([N+](=O)[O-])cc1Cl)c1ccc([N+](=O)[O-])cc1Cl
HeLa
  pIC50: 5.97

## Clc1ccc(/N=N/Nc2ccc(Cl)c(Cl)c2)cc1Cl
[1]
  solubility: 74.6 µM (≈ 25 µg/mL)

## O=[N+]([O-])c1ccc(/N=N/Nc2ccc([N+](=O)[O-])cc2C(F)(F)F)c(C(F)(F)F)c1
[3]
  Stability: Stable
[2]
  solubility: Insoluble

## CC(=O)NCC(=O)O.N=C(N)c1ccc(/N=N/Nc2ccc(C(=N)N)cc2)cc1 [DIMINAZEN ACETURATE]
L1210
  Activity: 50%
HeLa
  pIC50: 3.74

## CCOC(=O)CC(=O)N(/N=N/c1ccc([N+](=O)[O-])cc1C(F)(F)F)c1ccc([N+](=O)[O-])cc1C(F)(F)F
HeLa
  pIC50: 6.52

## Fc1cccc(/N=N/Nc2cccc(F)c2)c1
HeLa
  Activity: inactive
[1]
  solubility: 214 µM (≈ 50 µg/mL)

## O=C(c1cccc(C(F)(F)F)c1)N(/N=N/c1ccc([N+](=O)[O-])cc1C(F)(F)F)c1ccc([N+](=O)[O-])cc1C(F)(F)F
HeLa
  pIC50: 6.12

## O=C(c1ccc(F)cc1)N(/N=N/c1ccc([N+](=O)[O-])cc1C(F)(F)F)c1ccc([N+](=O)[O-])cc1C(F)(F)F
HeLa
  pIC50: 6.00

## CC(=O)Oc1ccc(/C=C/C(=O)N(/N=N/c2ccc(Cl)c(C(F)(F)F)c2)c2ccc(Cl)c(C(F)(F)F)c2)cc1OC(C)=O
HeLa
  pIC50: 4.37

## CC(=O)N(/N=N/c1cccc(F)c1)c1cccc(F)c1
HeLa
  Activity: inactive
[1]
  solubility: 182 µM (≈ 50 µg/mL)

## O=C(c1ccccc1)N(/N=N/c1ccc([N+](=O)[O-])cc1Cl)c1ccc([N+](=O)[O-])cc1Cl
[3]
  remaining at 26.25 h: 9%
HeLa
  pIC50: 6.23

## Clc1cc(Cl)c(/N=N/Nc2cc(Cl)c(Cl)cc2Cl)cc1Cl
HeLa
  Activity: inactive
[1]
  solubility: 41.3 µM (≈ 16.7 µg/mL)

## CC(=O)N(/N=N/c1ccc([N+](=O)[O-])cc1C(F)(F)F)c1ccc([N+](=O)[O-])cc1C(F)(F)F
[3]
  remaining at 26.25 h: 51%

## O=[N+]([O-])c1ccc(N=NNc2ccc([N+](=O)[O-])cc2)cc1
[1]
  solubility: 43.5 µM (≈ 12.5 µg/mL)

## O=C(c1cccc(C(F)(F)F)c1)N(/N=N/c1ccc([N+](=O)[O-])cc1Cl)c1ccc([N+](=O)[O-])cc1Cl
HeLa
  pIC50: 5.93

## O=C(c1ccccc1)N(/N=N/c1ccc([N+](=O)[O-])cc1C(F)(F)F)c1ccc([N+](=O)[O-])cc1C(F)(F)F
[3]
  remaining at 26.25 h: 63%
HeLa
  pIC50: 6.22

## O=C(CCl)N(/N=N/c1ccc([N+](=O)[O-])cc1Cl)c1ccc([N+](=O)[O-])cc1Cl
HeLa
  pIC50: 6.26

## COc1ccc(/C=C/C(=O)N(/N=N/c2cc(C(F)(F)F)ccc2Cl)c2cc(C(F)(F)F)ccc2Cl)c(OC)c1
HeLa
  Activity: inactive
[1]
  solubility: 84.4 µM (≈ 50 µg/mL)

## O=C(c1ccccc1F)N(/N=N/c1ccc([N+](=O)[O-])cc1Br)c1ccc([N+](=O)[O-])cc1Br
HeLa
  pIC50: 5.92

## Fc1ccc(/N=N/Nc2ccc(F)cc2F)c(F)c1
HeLa
  Activity: inactive
[1]
  solubility: 186 µM (≈ 50 µg/mL)

## O=C(c1ccccc1F)N(/N=N/c1ccc([N+](=O)[O-])cc1C(F)(F)F)c1ccc([N+](=O)[O-])cc1C(F)(F)F
HeLa
  pIC50: 6.10

## O=[N+]([O-])c1ccc(/N=N/Nc2ccc([N+](=O)[O-])cc2Br)c(Br)c1
HeLa
  pIC50: 6.03
[2]
  solubility: Insoluble

## COC(=O)N(/N=N/c1ccc([N+](=O)[O-])cc1Cl)c1ccc([N+](=O)[O-])cc1Cl
HeLa
  pIC50: 6.01

## Clc1ccc(Cl)c(/N=N/Nc2cc(Cl)ccc2Cl)c1
HeLa
  Activity: inactive
[1]
  solubility: 37.3 µM (≈ 12.5 µg/mL)

## CC(=O)Oc1ccc(/C=C/C(=O)N(/N=N/c2cccc(F)c2)c2cccc(F)c2)cc1OC(C)=O
HeLa
  Activity: inactive
[1]
  solubility: 52.1 µM (≈ 25 µg/mL)

## O=C(c1ccccc1)N(/N=N/c1ccc([N+](=O)[O-])cc1Br)c1ccc([N+](=O)[O-])cc1Br
HeLa
  pIC50: 5.82

## COc1ccc(/C=C/C(=O)N(/N=N/c2cc(C(F)(F)F)ccc2Cl)c2cc(C(F)(F)F)ccc2Cl)cc1OC
HeLa
  Activity: inactive
[1]
  solubility: 28.1 µM (≈ 16.6 µg/mL)

## O=C(c1ccccc1C(F)(F)F)N(/N=N/c1ccc([N+](=O)[O-])cc1Br)c1ccc([N+](=O)[O-])cc1Br
HeLa
  pIC50: 4.87

## CC(=O)OCC(=O)N(/N=N/c1ccc([N+](=O)[O-])cc1Cl)c1ccc([N+](=O)[O-])cc1Cl
HeLa
  pIC50: 6.46

## O=C(c1ccccc1F)N(/N=N/c1ccc([N+](=O)[O-])cc1Cl)c1ccc([N+](=O)[O-])cc1Cl
HeLa
  pIC50: 5.63

## O=C(c1ccccc1C(F)(F)F)N(/N=N/c1ccc([N+](=O)[O-])cc1Cl)c1ccc([N+](=O)[O-])cc1Cl
HeLa
  pIC50: 4.98

## O=C(c1cccc(F)c1)N(/N=N/c1ccc([N+](=O)[O-])cc1Cl)c1ccc([N+](=O)[O-])cc1Cl
HeLa
  pIC50: 5.60

## CC(=O)N(/N=N/c1ccc([N+](=O)[O-])cc1)c1ccc([N+](=O)[O-])cc1
HeLa
  pIC50: 4.20

## O=[N+]([O-])c1ccc(/N=N/Nc2ccc([N+](=O)[O-])cc2)cc1
HeLa
  Activity: inactive
